# NPY2 pot ag = NPY-Y2 potentiators or agonists, primary screen, cell-based; cells expressing NPY-Y2, potentiator/agonist read-out; activation, % at 3.6 µM; AID 1359, 2008; Neuropeptide Y receptor type 2 (Homo sapiens), P49146; 220,000 compounds, 0.45% hits; in the data active = activation above about 27%;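 note: cells stimulated with NPY near EC25 plus isoproterenol at EC100; 0% = vehicle plus submaximal agonist and 100% = vehicle plus saturating agonist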
# Target sequence (P49146 whole entry, looked up): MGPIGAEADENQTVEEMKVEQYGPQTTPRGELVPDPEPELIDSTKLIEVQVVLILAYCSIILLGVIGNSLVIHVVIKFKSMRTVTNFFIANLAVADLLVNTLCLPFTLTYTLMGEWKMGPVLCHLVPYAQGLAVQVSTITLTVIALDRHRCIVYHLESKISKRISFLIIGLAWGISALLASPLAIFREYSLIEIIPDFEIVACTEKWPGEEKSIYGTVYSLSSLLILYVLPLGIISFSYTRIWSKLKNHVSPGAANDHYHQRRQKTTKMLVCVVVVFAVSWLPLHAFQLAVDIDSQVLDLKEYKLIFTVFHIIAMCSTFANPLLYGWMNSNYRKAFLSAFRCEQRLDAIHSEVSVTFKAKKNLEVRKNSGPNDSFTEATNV
# NPY Y2 blocker = NPY-Y2 receptor antagonists, primary screen, cell-based; Neuropeptide Y receptor type 2 (Homo sapiens), P49146; NPY-Y2 expressing cells, antagonist mode; inhibition, % at 2.7 µM; 140,000 compounds, 0.99% hits; AID 793, 2007; in the data active = inhibition above about 17%;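 note: 0% = vehicle with agonist challenge and 100% = reference antagonist with challenge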
# NPY-Y1 antag = NPY-Y1 receptor antagonists, primary screen, cell-based; Neuropeptide Y receptor type 1 (Homo sapiens), P25929; HEK293-CNG Y1 cells, membrane potential fluorescence; NPY at EC95, then isoproterenol; inhibition, % at 3.6 µM; 200,000 compounds, 1% hits;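 active = inhibition above the campaign mean inhibition of all tested compounds plus 3 SD, cut at about 20% in these data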;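 note: 0% = DMSO wells given NPY plus isoproterenol and 100% = isoproterenol alone without NPY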
#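 Material: HEK293 cells co-expressing NPY Y1 receptor and cyclic-nucleotide gated channel. Timing: compound incubation 1 h at room temperature, readout 45 min post-stimulation. Signal: fluorescence, membrane potential probe.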
# S1P4 antag = S1P4 receptor antagonists, primary screen, cell-based. S1P4-expressing cells, antagonist mode, reporter read-out. inhibition, % at 4.98 µM. 220,000 compounds, 0.26% hits; in the data active = inhibition above about 29%;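 note: 0% = wells stimulated with agonist and 100% = vehicle wells without agonist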
# S1P4 agonist = S1P4 receptor agonists, primary screen, cell-based; S1P4-expressing cell line, agonist reporter assay; activation, % at 4.98 µM; 220,000 compounds, 0.35% hits; Sphingosine 1-phosphate receptor 4 (Homo sapiens), O95977; in the data active = activation above about 11%;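 note: 0% = DMSO vehicle and 100% = reference agonist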
# NPY-Y1 PAM-ag = NPY-Y1 receptor potentiators or agonists, primary screen, cell-based; Neuropeptide Y receptor type 1 (Homo sapiens), P25929; 220,000 compounds, 0.37% hits; activation, % at 3.6 µM; NPY-Y1 expressing cells, potentiator/agonist activation; AID 1304, 2008; in the data active = activation above about 33%, passing the limit was not always enough;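 note: cells stimulated with NPY at EC10 then isoproterenol at EC100; 0% = low agonist plus stimulus and 100% = saturating agonist plus stimulus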
# NPY-Y1 pot conf = NPY-Y1 potentiators or agonists, confirmation, cell-based; cell-based NPY-Y1 potentiator/agonist assay; activation, % at 3.6 µM; shares compounds with NPY-Y1 PAM-ag; 280 compounds, 20% hits; in the data active = activation above about 45%;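 note: cells challenged with NPY at its EC10 plus isoproterenol stimulus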
# NPY-Y2 counter = NPY-Y2 potentiators or agonists, counter-screen for NPY-Y1 potentiator project, cell-based, fluorescence. shares compounds with NPY-Y1 PAM-ag. activation, % at 3.6 µM. 280 compounds, 20% hits. HEK293-CNG cells, membrane-potential fluorescence (FLIPR), 1536-well. AID 1649, 2009; in the data active = activation above about 33%
# NPY-Y1 agonist = NPY-Y1 direct agonists without NPY, confirmation, counter-screen for NPY-Y1 potentiator project, cell-based, fluorescence | shares compounds with NPY-Y1 PAM-ag | HEK293 Y1-CNGC, membrane potential fluorescence, agonist mode | activation, % at 3.6 µM | 280 compounds, 50% hits | AID 1697, 2009;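 active = percent activation above the mean of DMSO-only control wells plus 3 SD of those wells, cut at about 18% in these data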;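 note: cells challenged with isoproterenol plus Ro 20-1724 with no NPY in test wells; Y1 agonism lowers isoproterenol-driven cAMP and reduces probe fluorescence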
# NPY-Y2 ag = NPY-Y2 direct agonists without NPY, counter-screen for NPY-Y1 potentiator project, cell-based, fluorescence; shares compounds with NPY-Y1 PAM-ag; HEK293 Y2-CNGC, membrane potential fluorescence, agonist mode; 280 compounds, 67% hits; AID 1698, 2009; activation, % at 3.6 µM;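 active = activation above the solvent-only control wells' mean plus 3 SD, cut at about 11% in these data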;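 note: 0% = DMSO with isoproterenol and 100% = 40 nM NPY maximal response; agonism lowers cAMP so well fluorescence drops in active wells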
# CNGC counter = CNGC cAMP sensor activity inhibitors, counter-screen for NPY-Y1 potentiator/agonist project, cell-based, HEK293-CNG parental, membrane potential fluorescence, Y1 set; shares compounds with NPY-Y1 PAM-ag; isoproterenol cAMP; inhibition, % at 3.6 µM; 280 compounds, 42% hits;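 active = inhibition above the mean of stimulated solvent-only control wells plus 3 SD, cut at about 22% in these data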;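 note: 0% = isoproterenol-stimulated DMSO wells and 100% = unstimulated DMSO wells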
# * hit, by the source's call; . = no result given. This is a sample that favours compounds with a hit; in the whole collection about 2.4% have one here.
SMILES,NPY2 pot ag,NPY Y2 blocker,NPY-Y1 antag,S1P4 antag,S1P4 agonist,NPY-Y1 PAM-ag,NPY-Y1 pot conf,NPY-Y2 counter,NPY-Y1 agonist,NPY-Y2 ag,CNGC counter
COC(=O)c1ccc(C)c(NC(=O)CCc2ccc(OC)cc2)c1,8,7,2,-6,2,105*,-3,-4,-10,-12,-8
CCOC(=O)CSc1nc(=O)n2ccccc2n1,-20,.,7,-9,0,68*,2,-3,2,-6,-5
O=C(COC(=O)c1ccc(NS(=O)(=O)c2cccs2)cc1O)Nc1nc2ccccc2s1,22,.,-3,4,1,43*,35,24,38*,25*,22*
COC(=O)CSc1ccc(S(=O)(=O)N2CCCCCC2)cc1[N+](=O)[O-],0,.,-12,7,1,60*,121*,100*,108*,104*,99*
COCCCNc1nc2c(c(=O)[nH]c(=O)n2C)n1CC(O)COc1ccccc1 (configuration not stated),29,0,5,1,-2,96*,3,2,-1,12*,8
Cc1[nH]n2c(=O)cc(C(C)C)nc2c1-c1ccccc1,10,5,5,-1,1,-6,.,.,.,.,.
CCc1ccc(/C=C2\Oc3c(ccc(O)c3CN3CCN(CCO)CC3)C2=O)cc1,-9,.,.,13,1,11,.,.,.,.,.
CC(O)C1CCC2C3CC[C@H]4CC(O)CCC4(C)C3CC3(OCCO3)C12C (some centres not stated),9,-3,2,6,2,57*,6,3,-10,2,12
O=C1C2C3c4ccccc4C(Br)(c4ccccc43)C2C(=O)N1c1ccccc1O (configuration not stated),21,-1,-3,-29,0,38*,33,22,26*,15*,32*
N#Cc1ccc(NC(=O)Nc2ccc(Cl)cc2)cc1,27,-2,-9,-12,0,49*,34,33,23*,28*,32*
COc1cc(=O)n(C)c2ccccc12,0,2,3,-8,-1,50*,-7,-4,-7,9,9
COc1cccc(/C=N/Nc2snc(SC)c2C#N)c1O,8,1,-1,1,2,50*,-5,4,-2,18*,6
Oc1ccccc1-c1nc2c3ccccc3c3ccccc3c2[nH]1,30,.,.,-4,0,50*,36,28,37*,34*,39*
Cc1nc(-c2cc(C#N)c(=O)[nH]c2C)cs1,-14,.,.,-6,0,-5,.,.,.,.,.
O=C(OCC(=O)N1CCCc2ccccc21)c1cnc(Cl)c(Cl)c1,19,6,-1,7,1,49*,31,16,22*,7,25*
N#CC1=C(N)OC2=C(C(=O)CC(c3ccco3)C2)C1c1ccc(OCc2c(F)cccc2Cl)cc1 (configuration not stated),-27,3,1,-17,0,63*,-2,-10,-3,-10,-3
Cc1nc(CCNC(=O)c2cc(COc3ccc(F)cc3Cl)on2)sc1C,-1,.,.,-4,1,10,.,.,.,.,.
Cc1ccc(S(=O)(=O)N(CC(=O)N2CCC(C)CC2)Cc2ccccc2F)cc1,20,1,3,-6,1,79*,-5,0,-10,-6,1
CCC(C)(C)n1nnnc1CN1CCc2ccccc21,-2,6,2,2,1,-4,.,.,.,.,.
CCOc1ccccc1NC(=O)C1C2CCC3C(CCC21)C3(Cl)Cl (configuration not stated),-13,.,10,18,-2,-18,.,.,.,.,.
COC(=O)COc1ccc(S(=O)(=O)NCCC2=CCCCC2)cc1Cl,20,5,1,-2,1,56*,57*,31,52*,39*,49*
O=C(CC1NCCc2ccccc21)Nc1ccc(Cl)cc1 (configuration not stated),-12,.,1,-5,-1,56*,-8,-5,-17,-10,-2
Cc1ccc(NCC(=O)Nc2c(C)n(C)n(-c3ccccc3)c2=O)cc1S(=O)(=O)N(C)C,2,.,.,-2,0,8,.,.,.,.,.
CCCn1c(=O)c2ccccc2n2c(SCCOc3ccc(Cl)cc3)nnc12,-4,13,9,-5,0,-13,.,.,.,.,.
CCCN1CN(c2ccccc2)C(=S)N(c2ccccc2)C1,-4,.,.,-12,1,6,.,.,.,.,.
Brc1ccc(Nc2nc(-c3cccnc3)cs2)cc1,28,.,-11,-7,1,37*,42,31,43*,38*,34*
Cc1ccccc1N=CC1=C(O)c2ccccc2C1=O,-14,.,0,-9,-1,-2,.,.,.,.,.
Cc1ccc(OCCn2c(=O)oc3ccc(C)cc32)cc1,-44,.,20,0,-1,-41,.,.,.,.,.
COc1ccccc1NC(=O)Nc1ccc(-n2ccc(C(F)(F)F)n2)cc1,32,.,.,6,-2,55*,65*,49*,55*,38*,36*
CC(CCc1ccccc1)NC(=O)N1CCOCC1 (configuration not stated),4,1,7,-11,0,-7,.,.,.,.,.
